The target of series [1] is Muscarinic acetylcholine receptor M3 (Homo sapiens) (UniProt P20309). As to conditions: 1 to 2 uM.
Series [2] addresses Kappa-type opioid receptor (Homo sapiens) (UniProt P41145). As to conditions: 1 to 2 uM.
Series [3] addresses Muscarinic acetylcholine receptor M2 (Homo sapiens) (UniProt P08172). As to conditions: 1 to 2 uM.
Series [4] concerns the target 5-hydroxytryptamine receptor 1B (Homo sapiens) (UniProt P28222). The note with it: 1 to 2 uM.
For series [5], the target named is D(3) dopamine receptor (Homo sapiens) (UniProt P35462). As to conditions: 1 to 2 uM.
The target of series [6] is 5-hydroxytryptamine receptor 2A (Homo sapiens) (UniProt P28223). The note with it: 1 to 2 uM.
Series [7] addresses 5-hydroxytryptamine receptor 1A (Homo sapiens) (UniProt P08908). As to conditions: 1 to 2 uM.
Series [8] concerns the target Mu-type opioid receptor (Homo sapiens) (UniProt P35372). The note with it: 1 to 2 uM.
Series [9] deals with 5-hydroxytryptamine receptor 2B (Homo sapiens) (UniProt P41595). As to conditions: 1 to 2 uM.
Chain of 5-hydroxytryptamine receptor 2B (Homo sapiens) (P41595 whole entry): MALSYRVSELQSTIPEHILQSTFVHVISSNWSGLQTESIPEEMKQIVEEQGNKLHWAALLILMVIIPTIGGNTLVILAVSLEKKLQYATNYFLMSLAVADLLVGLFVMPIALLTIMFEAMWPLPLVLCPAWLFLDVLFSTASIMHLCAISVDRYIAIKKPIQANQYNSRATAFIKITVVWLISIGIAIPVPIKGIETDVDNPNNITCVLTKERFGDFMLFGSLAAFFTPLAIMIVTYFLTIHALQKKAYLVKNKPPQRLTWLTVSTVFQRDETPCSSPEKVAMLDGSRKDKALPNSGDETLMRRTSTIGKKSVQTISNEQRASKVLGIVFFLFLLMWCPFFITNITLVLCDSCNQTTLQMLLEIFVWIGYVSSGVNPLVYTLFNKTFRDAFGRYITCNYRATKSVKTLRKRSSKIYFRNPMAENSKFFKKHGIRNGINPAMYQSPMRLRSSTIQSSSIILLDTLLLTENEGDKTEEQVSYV
Series [10] addresses Motilin receptor (Homo sapiens) (UniProt O43193). The note with it: 1 to 2 uM.
The target of series [11] is Adrenergic receptor alpha-1 (Homo sapiens) (UniProt P35348+P25100+P35368). As to conditions: 1 to 2 uM.
In series [12] the target is T1, 5-hydroxytryptamine receptor 4 (Homo sapiens, UniProt Q13639). As to conditions: 1 to 2 uM.
T1 sequence (Q13639 whole entry): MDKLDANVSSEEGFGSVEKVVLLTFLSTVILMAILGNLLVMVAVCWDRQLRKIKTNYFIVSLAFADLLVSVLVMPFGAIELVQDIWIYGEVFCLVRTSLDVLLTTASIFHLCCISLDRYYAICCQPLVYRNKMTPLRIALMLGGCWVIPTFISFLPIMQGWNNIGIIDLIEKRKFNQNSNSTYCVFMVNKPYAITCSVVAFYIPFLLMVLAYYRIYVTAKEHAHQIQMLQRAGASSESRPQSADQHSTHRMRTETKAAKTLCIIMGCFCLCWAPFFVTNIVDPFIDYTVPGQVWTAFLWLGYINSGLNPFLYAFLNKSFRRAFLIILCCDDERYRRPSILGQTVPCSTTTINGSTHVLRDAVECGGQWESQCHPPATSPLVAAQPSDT
In series [13] the target is Substance-K receptor (Homo sapiens) (UniProt P21452). The note with it: 1 to 2 uM.
Chain of Substance-K receptor (Homo sapiens) (P21452 whole entry): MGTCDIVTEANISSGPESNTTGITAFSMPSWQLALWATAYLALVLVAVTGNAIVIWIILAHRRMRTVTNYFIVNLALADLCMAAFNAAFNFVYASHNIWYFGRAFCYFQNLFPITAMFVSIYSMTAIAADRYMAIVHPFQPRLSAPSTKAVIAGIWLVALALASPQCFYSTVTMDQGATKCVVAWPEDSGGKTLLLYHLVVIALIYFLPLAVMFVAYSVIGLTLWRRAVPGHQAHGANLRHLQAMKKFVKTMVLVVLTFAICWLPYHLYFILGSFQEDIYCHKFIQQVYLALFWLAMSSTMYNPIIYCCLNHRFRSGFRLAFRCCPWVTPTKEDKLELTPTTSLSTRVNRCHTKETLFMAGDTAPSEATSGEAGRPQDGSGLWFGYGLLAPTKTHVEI
Series [14] deals with Adrenergic receptor alpha-2 (Homo sapiens) (UniProt P08913+P18825+P18089). As to conditions: 1 to 2 uM.
Series [15] has as its target 5-hydroxytryptamine receptor 3A (Homo sapiens) (UniProt P46098). As to conditions: 1 to 2 uM.
Series [16] addresses D(2) dopamine receptor (Homo sapiens) (UniProt P14416). As to conditions: 1 to 2 uM.
For series [17] the target is unchanged. As to conditions: 1 to 2 uM. This is another data set of the same source.
Series [18] has as its target Substance-P receptor (Homo sapiens) (UniProt P25103). The note with it: 1 to 2 uM.
Series [19] has as its target Cholecystokinin receptor type A (Homo sapiens) (UniProt P32238). As to conditions: 1 to 2 uM.
The target in series [20] is Beta-1 adrenergic receptor (Homo sapiens) (UniProt P08588). As to conditions: 1 to 2 uM.
Chain of Beta-1 adrenergic receptor (Homo sapiens) (P08588 whole entry, looked up): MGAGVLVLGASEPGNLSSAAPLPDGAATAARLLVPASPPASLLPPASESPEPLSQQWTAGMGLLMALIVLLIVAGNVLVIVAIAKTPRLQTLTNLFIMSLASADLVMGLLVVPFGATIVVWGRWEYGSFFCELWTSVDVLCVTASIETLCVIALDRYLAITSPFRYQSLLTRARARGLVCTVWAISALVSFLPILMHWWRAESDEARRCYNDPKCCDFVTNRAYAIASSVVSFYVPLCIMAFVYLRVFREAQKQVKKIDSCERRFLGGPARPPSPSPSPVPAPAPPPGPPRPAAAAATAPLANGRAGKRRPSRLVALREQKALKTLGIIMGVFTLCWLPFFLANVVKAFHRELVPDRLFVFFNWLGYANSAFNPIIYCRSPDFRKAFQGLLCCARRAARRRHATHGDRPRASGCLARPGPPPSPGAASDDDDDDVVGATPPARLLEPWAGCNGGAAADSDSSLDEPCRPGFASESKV
Series [21] has as its target Somatostatin receptor type 2 (Homo sapiens) (UniProt P30874). The note with it: 1 to 2 uM.
Series [22] in a line: Cmax in rat at 5 mg/kg, po. In kind it is ADME, organism-based. Further details: dose 5 mg/kg, route oral. The note with it: in vivo.
Series [23] addresses 5-hydroxytryptamine receptor 4 (Rattus norvegicus, UniProt Q62758). Description: Agonist activity at 5-HT4 receptor in rat esophageal thoracic muscularis mucosae assessed as carbachol-induced contraction. The gist of the method:
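The distal 1.2 cm of rat esophagus was equilibrated 60 min in Krebs–Henseleit, washed every 15 min, with isometric force recording. Tissue was precontracted with 3 μM carbachol, then given a cumulative relaxation curve to 5-HT. After a wash and 60 min recovery it was recontracted and a test-compound curve run. Potency is relative to 5-HT in the same preparation.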

Series [24] in a line: Tmax in rat at 5 mg/kg, po. As to conditions: in vivo. Format: ADME, organism-based.
The subject of series [25] is Rattus norvegicus. The series is described as follows: AUCinfinity in rat at 5 mg/kg, po. In kind it is ADME, organism-based. Also on record: dose 5 mg/kg, time infinity, route oral. As to conditions: in vivo.
Series [26] deals with Rattus norvegicus. The series is described as follows: Induction of gastric emptying rate in Sprague-Dawley rat at 5 mg/kg, iv administered prior to feeding measured after 30 mins. Format: functional, Stomach.
The nature of series [27]: Half life in rat at 5 mg/kg, po. As to conditions: in vivo. In kind it is ADME, organism-based.
For series [28], the system named is Rattus norvegicus. Description: Induction of gastric emptying rate in Sprague-Dawley rat at 5 mg/kg, iv administered prior to feeding along with cisplatin injection measured after 40 mins. In kind it is functional, Stomach. The gist of the method:
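Male Sprague-Dawley rats (220–250 g) were fasted 18 h with water available. A 2 mL semisolid meal was given 30 min after drug, together with cisplatin 5 mg/kg i.v. Gastric emptying was determined 40 min later from stomach weights versus 0-time controls: [1 − test/control] × 100.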

Series [29] has as its target T1, 5-hydroxytryptamine receptor 4. The series is described as follows: Displacement of [3H]-GR113808 from human 5-HT4 receptor expressed in African green monkey COS7 cell membranes after 30 mins by liquid scintillation counting analysis. Further details: species or system COS-7. The gist of the method:
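Membranes from Cos-7 cells expressing human 5-HT4: cells washed in PBS, pelleted, then resuspended in ice-cold 50 mM HEPES pH 7.4 and spun at 40,000 g for 30 min at 4 °C. Nonspecific binding was set with 10 μM 5-HT. IC50 came from linear regression of the displacement curve.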
(Loss of bound radioactivity is the signal in a displacement assay; it reports binding, not function.)

In series [30] the test system is Rattus norvegicus. Description: Induction of gastric emptying rate in Sprague-Dawley rat at 0.5 mg/kg, po administered prior to feeding measured after 30 mins. In kind it is functional, Stomach. Summed up: (§1)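 Male Sprague-Dawley rats (220–250 g) were fasted 18 h with free water. A 2 mL semisolid meal was gavaged 50 min after drug, and rats were killed 30 min later. Stomach plus contents were weighed. Gastric emptying (%) = [1 − test stomach weight/0-time control stomach weight] × 100.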

In series [31] the test system is Rattus norvegicus. The series is described as follows: Induction of gastric emptying rate in Sprague-Dawley rat at 0.1 mg/kg, po administered prior to feeding measured after 30 mins. Format: functional, Stomach. Summed up:
as §1

Chain of D(2) dopamine receptor (Homo sapiens) (P14416 whole entry): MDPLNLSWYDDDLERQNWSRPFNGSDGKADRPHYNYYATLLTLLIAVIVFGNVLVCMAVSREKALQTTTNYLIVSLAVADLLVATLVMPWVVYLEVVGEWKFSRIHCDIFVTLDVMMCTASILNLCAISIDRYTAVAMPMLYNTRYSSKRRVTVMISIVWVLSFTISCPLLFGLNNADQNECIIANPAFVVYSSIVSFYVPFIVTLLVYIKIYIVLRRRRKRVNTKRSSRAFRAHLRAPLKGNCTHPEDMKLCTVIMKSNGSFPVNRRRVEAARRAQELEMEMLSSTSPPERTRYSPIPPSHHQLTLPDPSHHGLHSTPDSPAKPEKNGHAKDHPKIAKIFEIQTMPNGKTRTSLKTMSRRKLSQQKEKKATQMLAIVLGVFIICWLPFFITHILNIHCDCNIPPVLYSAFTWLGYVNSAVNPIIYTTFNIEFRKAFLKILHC
Chain of Muscarinic acetylcholine receptor M2 (Homo sapiens) (P08172 whole entry): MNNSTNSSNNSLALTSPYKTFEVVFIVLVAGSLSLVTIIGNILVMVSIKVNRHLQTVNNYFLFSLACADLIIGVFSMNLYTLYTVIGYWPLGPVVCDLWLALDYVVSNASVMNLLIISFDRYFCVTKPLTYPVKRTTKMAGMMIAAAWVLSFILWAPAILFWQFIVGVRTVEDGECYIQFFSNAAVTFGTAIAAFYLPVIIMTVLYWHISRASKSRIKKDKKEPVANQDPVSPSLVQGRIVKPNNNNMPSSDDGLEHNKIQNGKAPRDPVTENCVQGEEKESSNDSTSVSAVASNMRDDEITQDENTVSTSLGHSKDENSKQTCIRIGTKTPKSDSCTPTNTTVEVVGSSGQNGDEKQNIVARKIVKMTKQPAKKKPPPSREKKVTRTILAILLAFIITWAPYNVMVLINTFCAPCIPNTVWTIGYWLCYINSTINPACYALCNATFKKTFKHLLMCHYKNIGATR
Chain of 5-hydroxytryptamine receptor 3A (Homo sapiens) (P46098 whole entry): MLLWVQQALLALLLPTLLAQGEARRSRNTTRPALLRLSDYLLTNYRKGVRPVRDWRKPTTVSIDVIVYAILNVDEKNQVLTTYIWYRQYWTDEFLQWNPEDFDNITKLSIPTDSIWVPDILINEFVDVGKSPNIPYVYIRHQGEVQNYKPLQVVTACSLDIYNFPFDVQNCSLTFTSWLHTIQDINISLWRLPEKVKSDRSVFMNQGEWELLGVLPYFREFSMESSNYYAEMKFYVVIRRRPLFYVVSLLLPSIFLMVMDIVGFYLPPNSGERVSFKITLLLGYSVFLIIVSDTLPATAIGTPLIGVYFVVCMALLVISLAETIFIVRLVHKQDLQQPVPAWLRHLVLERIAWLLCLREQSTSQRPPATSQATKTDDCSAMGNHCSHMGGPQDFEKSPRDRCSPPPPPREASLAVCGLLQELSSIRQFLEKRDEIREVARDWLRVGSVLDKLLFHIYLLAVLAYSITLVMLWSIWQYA
Chain of 5-hydroxytryptamine receptor 1B (Homo sapiens) (P28222 whole entry): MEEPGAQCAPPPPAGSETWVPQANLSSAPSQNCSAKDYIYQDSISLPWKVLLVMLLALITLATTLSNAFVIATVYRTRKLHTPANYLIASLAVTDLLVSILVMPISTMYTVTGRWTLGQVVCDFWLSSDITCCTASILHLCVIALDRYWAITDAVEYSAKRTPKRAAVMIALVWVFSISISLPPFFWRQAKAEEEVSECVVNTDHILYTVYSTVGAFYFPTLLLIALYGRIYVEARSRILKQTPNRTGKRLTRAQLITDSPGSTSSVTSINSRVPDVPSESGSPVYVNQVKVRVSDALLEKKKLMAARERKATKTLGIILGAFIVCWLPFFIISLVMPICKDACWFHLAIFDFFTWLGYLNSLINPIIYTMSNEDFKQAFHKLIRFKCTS
Chain of Mu-type opioid receptor (Homo sapiens) (P35372 whole entry): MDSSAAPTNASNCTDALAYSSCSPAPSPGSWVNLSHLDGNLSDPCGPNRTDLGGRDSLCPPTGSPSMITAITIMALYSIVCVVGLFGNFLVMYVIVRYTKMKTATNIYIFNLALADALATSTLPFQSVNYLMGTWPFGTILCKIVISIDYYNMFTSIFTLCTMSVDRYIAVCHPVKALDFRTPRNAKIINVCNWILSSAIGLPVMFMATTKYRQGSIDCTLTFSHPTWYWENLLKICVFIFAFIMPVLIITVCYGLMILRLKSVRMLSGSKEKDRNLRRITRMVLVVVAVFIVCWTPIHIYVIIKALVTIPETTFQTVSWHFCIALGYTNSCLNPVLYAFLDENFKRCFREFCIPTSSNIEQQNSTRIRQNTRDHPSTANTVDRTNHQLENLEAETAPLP
Chain of Somatostatin receptor type 2 (Homo sapiens) (P30874 whole entry): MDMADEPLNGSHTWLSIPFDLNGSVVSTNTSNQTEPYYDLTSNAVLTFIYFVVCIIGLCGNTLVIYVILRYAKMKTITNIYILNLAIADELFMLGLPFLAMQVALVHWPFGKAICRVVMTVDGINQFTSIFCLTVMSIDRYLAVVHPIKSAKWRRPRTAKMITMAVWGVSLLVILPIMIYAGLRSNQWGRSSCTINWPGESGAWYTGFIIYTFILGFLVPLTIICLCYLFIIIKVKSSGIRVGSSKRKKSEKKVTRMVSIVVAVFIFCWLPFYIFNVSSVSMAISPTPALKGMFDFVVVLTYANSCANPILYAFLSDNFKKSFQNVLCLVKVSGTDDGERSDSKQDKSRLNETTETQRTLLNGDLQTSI
Chain of Substance-P receptor (Homo sapiens) (P25103 whole entry): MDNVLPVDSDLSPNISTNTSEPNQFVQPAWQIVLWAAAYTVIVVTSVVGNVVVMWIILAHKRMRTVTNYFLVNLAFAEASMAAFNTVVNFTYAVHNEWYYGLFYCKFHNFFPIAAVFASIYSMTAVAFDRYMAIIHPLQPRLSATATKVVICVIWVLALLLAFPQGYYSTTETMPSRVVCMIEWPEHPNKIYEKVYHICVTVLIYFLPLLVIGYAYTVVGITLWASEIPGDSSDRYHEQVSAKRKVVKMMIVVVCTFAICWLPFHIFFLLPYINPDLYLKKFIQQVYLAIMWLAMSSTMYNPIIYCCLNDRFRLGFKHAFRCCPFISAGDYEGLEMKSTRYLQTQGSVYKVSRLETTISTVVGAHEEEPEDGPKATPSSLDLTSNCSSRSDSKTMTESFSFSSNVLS

Consider `COc1cc(N)c(Cl)cc1C(=O)N[C@H]1CCN(CC2CCN(C(=O)C(C)C)CC2)C[C@H]1OC` (racemic) [listing 1 of 2 here], for which the inhibition in [1], in series [2], in series [3], in series [4], in series [5] and in series [6] was 50% each time. Further, the inhibition in series [7], in series [8], in series [9], in series [10], in series [11] and in series [12] was 50% in each case. The inhibition in [13], in series [14], in [15], in [16], in series [17] and in [18] was 50% in each case. Besides, the inhibition in series [19], in series [20] and in series [21] was 50% throughout.

For `COc1cc(N)c(Cl)cc1C(=O)N[C@H]1CCN(CC2CCN(C(=O)C(C)C)CC2)C[C@H]1OC` (racemic) [listing 2 of 2 here], the Cmax (as a rule, the peak of the concentration-time curve) in series [22] was determined as 572 ng/mL. For the same compound, in series [23], the EC50 – broadly, the concentration needed to bring the measured effect to its halfway point – was 45.7 nM. In addition, the Tmax – broadly, the time at which the peak concentration occurs – in series [24] was determined as 15 min. Moreover, in the series with Rattus norvegicus [25], the area under the curve (AUC) (commonly the area under the concentration-time curve, a measure of exposure) was determined as 483 ng·h/mL. Also, the Activity is given as 59.1% with Rattus norvegicus [26], 58.6% in the series on Rattus norvegicus [28], 46.9% in the series with Rattus norvegicus [30] and 46.2% in the series on Rattus norvegicus [31]. Further, in [27], the half-life (in general, the time needed for the level to fall by half in the phase considered) was 58.8 min. The IC50 (as a rule, the concentration at which inhibition is half-maximal) in series [29] turned out to be 134 nM.

Source of the values: ChEMBL document CHEMBL3758150, “Discovery and SAR of N-(1-((substituted piperidin-4-yl)methyl)-3-methoxypiperidin-4-yl)-2-methoxybenzamide derivatives: 5-Hydroxytryptamine receptor 4 agonist as a potent prokinetic agent” (Eur J Med Chem, 2016).
